Reference: ChEMBL document CHEMBL4145448, “Broad activity of diphenyleneiodonium analogues against Mycobacterium tuberculosis, malaria parasites and bacterial pathogens” (Eur J Med Chem, 2018)

Columns and labels:
[1] = Selectivity index, ratio of CC50 for human HepG2 cells in presence of 1% FBS to MIC for Pseudomonas aeruginosa isolate 18878B klon 1; assay type: toxicity; details: read-out: Selectivity Index
Summary of the method: (§1)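 Selectivity index is CC50 (1% FBS) divided by MIC. […] They then got compound at 300 to 0.14 µM (3-fold steps) for 24 h at 37 °C, 5% CO2. Resazurin (10 µM, 2 h) was read at ex/em 560/590 in duplicate wells. For MIC, CLSI broth microdilution was run in CaMHB with ~10^6 cfu/mL inoculum and 0–128 µM compound.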

[2] = tested on: Klebsiella pneumoniae; test: Antibacterial activity against Klebsiella pneumoniae isolate 248-33-D after 18 hrs by broth microdilution method; assay type: functional
Summary of the method: (§2)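 Broth microdilution per CLSI in cation-adjusted Mueller-Hinton broth. 100 µL inoculum (~10^6 cfu/mL in CaMHB) mixed with 100 µL CaMHB containing compound, 0 to 128 µM. Incubated 18 h at 37 °C. MIC taken as the lowest concentration with no visible growth. Polymyxin B served as positive control. Isolates were stored at -80 °C in tryptone soy broth with 20% glycerol.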

[3] = Selectivity index, ratio of CC50 for human HepG2 cells in presence of 1% FBS to MIC for Escherichia coli N11281; assay type: toxicity; details: read-out: Selectivity Index
[4] = tested on: Klebsiella pneumoniae; test: Antibacterial activity against Klebsiella pneumoniae isolate M320445 after 18 hrs by broth microdilution method; assay type: functional; details: isolate M320445, 18 h; summary of the method: as §2
[5] = tested on: Escherichia coli; test: Antibacterial activity against Escherichia coli N4149 after 18 hrs by broth microdilution method; assay type: functional; details: N4149, 18 h; summary of the method: as §2
[6] = tested on: Acinetobacter baumannii; test: Antibacterial activity against Acinetobacter baumannii ATCC 19606 col10 after 18 hrs by broth microdilution method; assay type: functional; details: ATCC 19606 = CIP 70.34 = JCM 6841 col10, 18 h; summary of the method: as §2
[7] = tested on: Pseudomonas aeruginosa; test: Antibacterial activity against Pseudomonas aeruginosa isolate 18878B klon 1 after 18 hrs by broth microdilution method; assay type: functional; details: isolate 18878B klon 1, 18 h; summary of the method: as §2
[8] = tested on: Acinetobacter baumannii; test: Antibacterial activity against Acinetobacter baumannii ATCC 17978 after 18 hrs by broth microdilution method; assay type: functional; details: ATCC 17978, 18 h; summary of the method: as §2
[9] = Selectivity index, ratio of CC50 for human HepG2 cells in presence of 1% FBS to MIC for Klebsiella pneumoniae isolate 224-11-C; assay type: toxicity; details: read-out: Selectivity Index
[10] = Selectivity index, ratio of CC50 for human HepG2 cells in presence of 1% FBS to MIC for Pseudomonas aeruginosa isolate 912; assay type: toxicity; details: read-out: Selectivity Index; summary of the method: as §1
[11] = Cytotoxicity against human HepG2 cells after 24 hrs in presence of 1% FBS by resazurin dye based assay; assay type: cell-based
Summary of the method: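 HepG2 cells seeded at 4000/well in DMEM with 1% FBS and allowed to attach for 24 h at 37 °C, 5% CO2. Compounds added from 300 to 0.14 µM in 3-fold steps and incubated 24 h. 10 µM resazurin added for 2 h, fluorescence read at ex/em 560/590. Percent viability computed relative to untreated and negative controls, duplicate wells.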

[12] = Selectivity index, ratio of CC50 for human HepG2 cells in presence of 1% FBS to MIC for Pseudomonas aeruginosa isolate 19147nm; assay type: toxicity; details: read-out: Selectivity Index; summary of the method: as §1
[13] = tested on: Staphylococcus aureus; test: Antibacterial activity against vancomycin-intermediate Staphylococcus aureus ATCC 700698 after 18 hrs by broth microdilution method; assay type: functional; details: ATCC 700698, 18 h; summary of the method: as §2
[14] = tested on: Staphylococcus aureus; test: Antibacterial activity against vancomycin-resistant Staphylococcus aureus ATCC 700699 after 18 hrs by broth microdilution method; assay type: functional; details: ATCC 700699, 18 h; summary of the method: as §2
[15] = Selectivity index, ratio of CC50 for human HepG2 cells in presence of 1% FBS to MIC for Acinetobacter baumannii ATCC 19606; assay type: toxicity; details: read-out: Selectivity Index
[16] = tested on: Enterococcus faecium; test: Antibacterial activity against vancomycin-resistant Enterococcus faecium ATCC 700221 after 18 hrs by broth microdilution method; assay type: functional; details: ATCC 700221, 18 h; summary of the method: as §2
[17] = Selectivity index, ratio of CC50 for human HepG2 cells in presence of 1% FBS to IC50 for CQ-sensitive GFP-fused Plasmodium falciparum D10; assay type: toxicity; details: read-out: Ratio IC50
[18] = Selectivity index, ratio of CC50 for human HepG2 cells in presence of 1% FBS to MIC for Klebsiella pneumoniae isolate 1; assay type: toxicity; details: read-out: Selectivity Index
[19] = tested on: Mycobacterium tuberculosis; test: Antimycobacterial activity against Mycobacterium tuberculosis H37Rv ATCC 25618 after 7 days by resazurin dye based assay; assay type: functional; details: H37Rv ATCC 25618, 168 h
Summary of the method: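 H37Rv grown at 37 °C in 7H9 with 10% ADC, 0.5% glycerol and 0.02% tyloxapol. Compounds serially diluted in water, 0 to 10 µM, in triplicate. Culture adjusted to OD600 0.001 and incubated 7 days at 37 °C. Resazurin (0.05% w/v) added for 4-24 h and fluorescence read at 590 nm. MIC is the lowest concentration giving complete growth inhibition versus untreated. Rifampicin served as control.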

[20] = Selectivity index, ratio of CC50 for human HepG2 cells in presence of 1% FBS to MIC for Acinetobacter baumannii ATCC 19606 col10; assay type: toxicity; details: read-out: Selectivity Index
[21] = tested on: Pseudomonas aeruginosa; test: Antibacterial activity against Pseudomonas aeruginosa QLD PSA 1 after 18 hrs by broth microdilution method; assay type: functional; details: QLD PSA 1, 18 h; summary of the method: as §2
[22] = tested on: Escherichia coli; test: Antibacterial activity against Escherichia coli N11281 after 18 hrs by broth microdilution method; assay type: functional; details: N11281, 18 h; summary of the method: as §2
[23] = Selectivity index, ratio of CC50 for human HepG2 cells in presence of 1% FBS to MIC for Escherichia coli N4149; assay type: toxicity; details: read-out: Selectivity Index
[24] = tested on: Klebsiella pneumoniae; test: Antibacterial activity against Klebsiella pneumoniae isolate 1 after 18 hrs by broth microdilution method; assay type: functional; details: isolate 1, 18 h; summary of the method: as §2
[25] = tested on: Klebsiella pneumoniae; test: Antibacterial activity against Klebsiella pneumoniae isolate 224-11-C after 18 hrs by broth microdilution method; assay type: functional; summary of the method: as §2
[26] = Selectivity index, ratio of CC50 for human HepG2 cells in presence of 1% FBS to MIC for vancomycin-intermediate Staphylococcus aureus ATCC 700698; assay type: toxicity; details: read-out: Selectivity Index; summary of the method: as §1
[27] = tested on: Pseudomonas aeruginosa; test: Antibacterial activity against Pseudomonas aeruginosa isolate 19147nm after 18 hrs by broth microdilution method; assay type: functional; summary of the method: as §2
[28] = Selectivity index, ratio of CC50 for human HepG2 cells in presence of 1% FBS to MIC for Pseudomonas aeruginosa ATCC 27853; assay type: toxicity; details: read-out: Selectivity Index; summary of the method: as §1
[29] = Selectivity index, ratio of CC50 for human HepG2 cells in presence of 1% FBS to MIC for Klebsiella pneumoniae isolate 248-33-D; assay type: toxicity; details: read-out: Selectivity Index
[30] = tested on: Escherichia coli; test: Antibacterial activity against Escherichia coli N2381 after 18 hrs by broth microdilution method; assay type: functional; details: N2381, 18 h; summary of the method: as §2
[31] = tested on: Plasmodium falciparum; test: Growth inhibition of CQ-sensitive GFP-fused Plasmodium falciparum D10 after 90 hrs by ethidium bromide staining based flow cytometry; assay type: functional, organism-based; details: D10, 90 h
Summary of the method: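 Parasites cultured in human O+ erythrocytes in RPMI-HEPES pH 7.4 with hypoxanthine, NaHCO3, gentamicin and 0.5% Albumax II under 1% O2/4% CO2 at 37 °C. Synchronised to rings with heparin plus sorbitol. Set up at 1% parasitaemia and 1% haematocrit with 10x compound added. Cultured 90 h to next-cycle trophozoites. Stained with 10 µg/mL ethidium bromide for 1 h, washed, parasitaemia counted by flow cytometry with GFP gating.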

| Compound | selectivity ratio [1] | MIC [2] | selectivity ratio [3] | MIC [4] | MIC [5] | MIC [6] | MIC [7] | MIC [8] | selectivity ratio [9] | selectivity ratio [10] | CC50 at 24 h [11] | selectivity ratio [12] | MIC [13] | MIC [14] | selectivity ratio [15] | MIC [16] | selectivity ratio [17] | selectivity ratio [18] | MIC [19] | selectivity ratio [20] | other results |
| --- | --- | --- | --- | --- | --- | --- | --- | --- | --- | --- | --- | --- | --- | --- | --- | --- | --- | --- | --- | --- | --- |
| c1ccc2c(c1)[I+]c1c-2ccc2ccccc12 | 0.34 | 34 µM | 0.04 | 17 µM | 34 µM | 1.1 µM | 2.1 µM | 1.1 µM | 0.02 | 0.34 | 720 nM | 0.34 | 4.2 µM | 4.2 µM | 0.17 | 1.1 µM | 5.8 | 0.02 | 0.52 µM | 0.69 | MIC [21]: 4.2 µM; MIC [22]: 17 µM; selectivity ratio [23]: 0.02; MIC [24]: 34 µM; MIC [25]: 34 µM; selectivity ratio [26]: 0.17; MIC [27]: 2.1 µM; selectivity ratio [28]: 0.09; selectivity ratio [29]: 0.02; MIC [30]: 8.4 µM; IC50 [31]: 120 nM |
| Fc1ccc2c(c1)[I+]c1ccccc1-2 | 5.3 | 36 µM | 0.08 | 36 µM | 18 µM | 2.2 µM | 1.1 µM | 1.1 µM | 0.08 | 5.3 | 5900 nM | 11 | 8.9 µM | 8.9 µM | 2.6 | 2.2 µM | 105 | 0.08 | 0.29 µM | 2.6 | MIC [21]: 8.9 µM; MIC [22]: 18 µM; selectivity ratio [23]: 0.08; MIC [24]: 72 µM; MIC [25]: 72 µM; selectivity ratio [26]: 0.66; MIC [27]: 0.56 µM; selectivity ratio [28]: 0.66; selectivity ratio [29]: 0.16; MIC [30]: 18 µM; IC50 [31]: 60 nM |
